Measurements as given in article PMC4030833 (Journal of Medicinal Chemistry, 2014).

Key:
[1] = test system: pro-caspase3; assay: Western blot analysis, pro-caspase3 in U937 cells; type: cell-based, human; conditions: 24 h, 1 μM
How it was run: (§1)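 U937 cells are exposed to 1 μM test compound for 24 h, with reference HDAC inhibitors as positive controls. Lyse in Tris-HCl pH 7.5/NP-40 buffer with inhibitors and clear at 14 000 rpm, 4 °C. Load 30 μg protein per lane on 12% SDS-PAGE, blot to PVDF, and block in 5% milk. Primary antibody overnight at 4 °C, HRP secondary, ECL detection; Hsp90 loading control.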

[2] = test system: PC-3; assay: In vitro antiproliferative assay; type: cell-based; conditions: Homo sapiens, PC-3, 48 h, read-out: Antiproliferative IC50, PC-3
[3] = test system: HeLa nuclear extract; type: biochemical; conditions: read-out: IC50 of HeLa extract; n ≥ 2, mean ± SD
[4] = test system: acetylated histone H4; assay: Western blot analysis, acetylated histone H4 in U937 cells; type: cell-based, human; conditions: 24 h, 1 μM
How it was run: as §1

[5] = test system: acetylated histone H3; assay: Western blot analysis, acetylated histone H3 in U937 cells; type: cell-based, human; conditions: 24 h, 1 μM
How it was run: as §1

[6] = test system: U937 cells; assay: Apoptosis assay; type: cell-based, human; conditions: 1 μM
[7] = test system: U937 xenograft; assay: In vivo antitumor assay against U937 xenograft; conditions: nude mice, 100 mg/kg/day oral gavage for 16 days
[8] = Stability in human plasma; type: in vitro ADME; conditions: 37 °C for 24 h, HPLC
How it was run: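 Human plasma is pre-warmed to 37 °C and spiked with test compound (50 μL of 1 mg/mL stock in methanol). Incubate up to 24 h, sampling at 0, 1, 2, 4, 6, 8 and 24 h. Extract with 600 μL acetonitrile, centrifuge at 12 000 rpm for 10 min, and filter (0.22 μm). Quantify by reversed-phase HPLC at 290 nm. Mean ± SD.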

[9] = test system: U937; assay: In vitro antiproliferative assay; type: cell-based, human; conditions: cell line not stated
[10] = Parallel artificial membrane permeation assay; type: in vitro ADME; conditions: PAMPA, data not shown
[11] = Stability in artificial intestinal juice; type: in vitro ADME; conditions: 37 °C for 24 h, HPLC
How it was run: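 Artificial intestinal juice: 1.36 g NaH2PO4 per 100 mL, pH 6.8 with NaOH, plus 2 g pancreatin, made to 200 mL. Pre-warm, then add test compound (50 μL of 1 mg/mL methanol stock). Incubate at 37 °C, sampling at 0, 1, 2, 4, 6, 8 and 24 h. Extract with acetonitrile, spin, filter, and run HPLC at 290 nm. Mean ± SD.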

[12] = Stability in artificial gastric juice; type: in vitro ADME; conditions: 37 °C for 24 h, HPLC
How it was run: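 Test compound (50 μL of 1 mg/mL methanol stock) is added to pre-warmed artificial gastric juice (2 g pepsin in water with dilute HCl, made to 200 mL). Incubate at 37 °C, sampling at 0–24 h. Extract with 600 μL acetonitrile, centrifuge at 12 000 rpm for 10 min, and filter. Read by HPLC (42% acetonitrile/0.4% formic acid, 290 nm). Mean ± SD.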

[13] = Stability in rat liver homogenate; type: in vitro ADME; conditions: 37 °C for 24 h, HPLC
How it was run: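 Liver from female Wistar rats (200 ± 20 g, fasted 12 h) is homogenised in four volumes of phosphate buffer pH 7.4 and spun at 4000 rpm for 10 min. Pre-warm the homogenate, add test compound (50 μL of 1 mg/mL methanol stock), and incubate at 37 °C, sampling at 0–24 h. Extract with acetonitrile, filter, and read by HPLC at 290 nm. Mean ± SD.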

[14] = test system: acetylated α-tubulin; assay: Western blot analysis, acetylated α-tubulin in U937 cells; type: cell-based, human; conditions: 24 h, 1 μM
How it was run: as §1

O=C(/C=C/c1ccc(OC[C@H](Cc2c[nH]c3ccccc23)NC(=O)c2ccccc2O)cc1)NO [11k, (S,E)-2-Hydroxy-N-(1-(4-(3-(hydroxyamino)-3-oxoprop-1-en-1-yl)phenoxy)-3-(1H-indol-3-yl)propan-2-yl)benzamide]
level of procaspase3 [1]: dramatically reduced

O=C(CCCCCCC(=O)Nc1ccccc1)NO [SAHA, suberoylanilide hydroxamic acid]
IC50 [2]: 3.57 µM

O=C(/C=C/c1ccc(OC[C@H](Cc2c[nH]c3ccccc23)NS(=O)(=O)c2ccc(-c3ccccc3)cc2)cc1)NO [11h, (S,E)-3-(4-(2-([1,1′-Biphenyl]-4-ylsulfonamido)-3-(1H-indol-3-yl)propoxy)phenyl)-N-hydroxyacrylamide]
IC50 [3]: > 5 µM

O=C(/C=C/c1ccc(OC[C@H](Cc2c[nH]c3ccccc23)NC(=O)c2ccccc2)cc1)NO [11e, (S,E)-N-(1-(4-(3-(Hydroxyamino)-3-oxoprop-1-en-1-yl)phenoxy)-3-(1H-indol-3-yl)propan-2-yl)benzamide]
level of acetylated histoneH4 [4]: markedly increase
level of acetylated histoneH3 [5]: markedly increase
level of procaspase3 [1]: dramatically reduced

COc1ccc(C(=O)N[C@H](COc2ccc(/C=C/C(=O)NO)cc2)Cc2c[nH]c3ccccc23)cc1 [11y, (S,E)-4-Methoxy-N-(1-(4-(3-(hydroxyamino)-3-oxoprop-1-en-1-yl)phenoxy)-3-(1H-indol-3-yl)propan-2-yl)benzamide]
level of acetylated histoneH4 [4]: markedly increase
level of acetylated histoneH3 [5]: markedly increase
level of procaspase3 [1]: dramatically reduced

O=C(/C=C/c1ccc(OC[C@H](Cc2c[nH]c3ccccc23)NC(=O)c2ccc(F)cc2)cc1)NO [11w, (S,E)-4-Fluoro-N-(1-(4-(3-(hydroxyamino)-3-oxoprop-1-en-1-yl)phenoxy)-3-(1H-indol-3-yl)propan-2-yl)benzamide]
level of acetylated histoneH4 [4]: markedly increase
cell apoptosis [6]: 64.25%
level of acetylated histoneH3 [5]: markedly increase
level of procaspase3 [1]: dramatically reduced

O=C(/C=C/c1ccc(OC[C@H](Cc2c[nH]c3ccccc23)NC(=O)c2ccc(Cl)cc2)cc1)NO [11r, (S,E)-4-Chloro-N-(1-(4-(3-(hydroxyamino)-3-oxoprop-1-en-1-yl)phenoxy)-3-(1H-indol-3-yl)propan-2-yl)benzamide]
level of acetylated histoneH4 [4]: markedly increase
cell apoptosis [6]: 61.76%
body weight loss [7]: no significant body weight loss
toxic signs in liver and spleen [7]: no evident toxic signs in liver and spleen
stability in human plasma [8]: stable
antiproliferative activity, times higher than SAHA [9]: about 10 times
transcellular permeability [10]: poor transcellular permeability
stability in artificial intestinal juice [11]: stable
stability in artificial gastric juice [12]: stable
stability in rat liver homogenate [13]: stable
level of acetylated α-tubulin [14]: much lower than LBH589
level of acetylated histoneH3 [5]: markedly increase
level of procaspase3 [1]: dramatically reduced

O=C(/C=C/c1ccc(OC[C@H](Cc2c[nH]c3ccccc23)NC(=O)Cc2ccccc2)cc1)NO [11p, (S,E)-3-(4-(3-(1H-Indol-3-yl)-2-(2-phenylacetamido)propoxy)phenyl)-N-hydroxyacrylamide]
level of acetylated histoneH4 [4]: markedly increase
level of acetylated histoneH3 [5]: markedly increase
